# According to ChEMBL document CHEMBL1134550, “Structure-activity studies of ground- and transition-state analogue inhibitors of cyclophilin” (J Med Chem, 2001):
# Target: Peptidyl-prolyl cis-trans isomerase A (Homo sapiens, UniProt P62937)
# Test: Binding affinity towards cyclophilin A by fluorescence
# Method in brief: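 Recombinant human cyclophilin A, expressed in E. coli with IPTG induction and partially purified by ammonium sulfate fractionation and DEAE-Sepharose. Intrinsic Trp fluorescence enhancement measured at room temperature in 50 mM Tris-HCl pH 7.6, 0.1 M NaCl. Kd from nonlinear least-squares fit to a quadratic binding equation.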
# Chain of Peptidyl-prolyl cis-trans isomerase A (P62937 whole entry): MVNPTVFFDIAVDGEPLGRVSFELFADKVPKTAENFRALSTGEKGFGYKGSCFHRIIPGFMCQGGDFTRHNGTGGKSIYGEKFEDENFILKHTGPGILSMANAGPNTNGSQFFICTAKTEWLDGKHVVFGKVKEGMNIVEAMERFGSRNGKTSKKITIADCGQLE
row,Kd [µM],SMILES
1,4.7,COC(=O)[C@]12CCCN1C(=O)[C@](Cc1ccc3ccccc3c1)(NC(=O)OCc1ccccc1)CC2
2,> 200,COC(=O)[C@]12CCCN1C[C@@H](NC(=O)OC(C)(C)C)CC2
3,1.5,COC(=O)[C@]12CCCN1C(=O)[C@](Cc1ccc3ccccc3c1)(NC(C)=O)CC2
4,> 200,COC(=O)[C@]12CCCN1C(=O)[C@@H](NC(=O)OC(C)(C)C)CC2
5,17,COC(=O)[C@]12CCCN1C(=O)[C@](Cc1ccc3ccccc3c1)(NC(=O)OC(C)(C)C)CC2
6,124,COC(=O)[C@]12CCCN1C(=O)[C@](Cc1ccccc1)(NC(=O)OCc1ccccc1)CC2
7,> 200,COC(=O)[C@]12CCCN1C[C@H](NC(=O)OC(C)(C)C)CC2
8,> 200,COC(=O)[C@]12CCCN1C(=O)[C@H](NC(=O)OCc1ccccc1)CC2
9,> 200,COC(=O)[C@]12CCCN1C(=O)[C@H](NC(=O)OC(C)(C)C)CC2
10,140,COC(=O)[C@]12CCCN1C(=O)[C@](Cc1ccccc1)(NC(=O)OC(C)(C)C)CC2
11,77,COC(=O)[C@]12CCCN1C[C@](Cc1ccc3ccccc3c1)(NC(=O)OC(C)(C)C)CC2
